Results: ChEMBL document CHEMBL4680238, “Novel octapeptide-DTX prodrugs targeting MMP-7 as effective agents for the treatment of colorectal cancer with lower systemic toxicity” (Eur J Med Chem, 2020)
Residues, ends and D or L forms follow the SMILES beside them. *: point of attachment. X1 = CC(=O)O[C@@]12CO[C@@H]1C[C@H](O)[C@@]1(C)C(=O)[C@H](O)C3=C(C)[C@@H](OC(=O)[C@H](OC(=O)OCc4ccc(N*)cc4)[C@@H](NC(=O)OC(C)(C)C)c4ccccc4)C[C@@](O)([C@@H](OC(=O)c4ccccc4)[C@H]21)C3(C)C

Legend:
[1] = Toxicity in BALB/c nude mouse xenografted with human HCT-116 cells assessed as reduction in body weight at 11.7 mg/kg, ip administered once for every 7 days for 14 days relative to control; assay type: organism-based; set-up: scale not given: the % may be the effect or the level left; conditions: in vivo, 336 h, time 14 day
Method in brief: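 HCT116 s.c. xenografts in male BALB/c nude mice, n = 6 per group. Dosing was ip once every 7 days for 2 weeks in DMSO/castor oil/ethanol/saline; vehicle controls got solvent. Body weight recorded every other day or every three days. Weight loss taken at day 14. Mean ± SD.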

HCT-116 [2] = experiment: Cytotoxicity against human HCT-116 cells assessed as reduction in cell viability after 48 hrs by MTT assay; assay type: functional, cell-based; conditions: HCT-116, 48 h
Method in brief: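 Cells seeded at 5000/well and precultured 1 day. HCT116 grown in McCoy's 5A + 10% FBS; SW620 and HEK293 in DMEM + 10% FBS; CCD18Co in DMEM + 15% FBS. Compounds from 0.1 M DMSO stocks were tested at 10^-10 to 10^-4 mol/L in sixplicate: HCT116 and HEK293 for 48 h, SW620 and CCD18Co for 72 h, at 37 °C, 5% CO2. MTT (5 mg/mL) added for 4 h, then A570 read; IC50 estimated.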

[3] = Half life of compound in PBS buffer at pH 7.4 at 50 ug/ml up to 72 hrs by RP-HPLC analysis; assay type: physicochemical; conditions: dose 50 µg/ml
HCT-116 [4] = experiment: Antitumour activity against human HCT-116 cells xenografted in ip dosed BALB/c nude mouse assessed as tumour growth inhibition administered once for every 7 days for 14 days; assay type: functional, organism-based; conditions: time 14.0 day
Method in brief: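 Male BALB/c nude mice received s.c. HCT116 cells (2 × 10^6 in 0.2 mL PBS). Once tumours reached 100-200 mm3, mice were randomized into groups of six. Dosing was ip, 0.1 mL/10 g, once every 7 days, in DMSO 0.5%/castor oil 5%/ethanol 5%/saline 89.5%; vehicle controls got solvent. Caliper volume V = L×W²×0.52 read every 2-3 days. Tumours excised and weighed on day 14.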

[5] = Toxicity in BALB/c nude mouse xenografted with human HCT-116 cells assessed as reduction in body weight at 5.85 mg/kg, ip administered once for every 7 days for 14 days relative to control; assay type: organism-based; set-up: scale not given: the % may be the effect or the level left; conditions: in vivo, 336 h, time 14 day
Method in brief: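 HCT116 cells (2 × 10^6 in 0.2 mL PBS) inoculated subcutaneously into male BALB/c nude mice; at mean tumor volume 100-200 mm3, randomized, six mice per group. Dosed intraperitoneally once every 7 days in DMSO (0.5%)/castor oil (5%)/ethanol (5%)/saline (89.5%), 0.1 mL per 10 g; vehicle controls received solvent. Body weight monitored every other day or three days; mice weighed on day 14.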

[6] = Toxicity in BALB/c nude mouse xenografted with human HCT-116 cells assessed as necrosis in liver at 11.73 mg/kg, ip administered once for every 7 days for 14 days by H and E staining based assay; assay type: organism-based; conditions: in vivo, 336 h, time 14 day
Method in brief: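 At the end of the 14-day ip xenograft study (HCT116, BALB/c nude), heart and liver were collected from vehicle and molar-equivalent dose groups. Tissues fixed in 10% formalin in PBS and stained with H&E. Liver examined at 400×, heart at 100×.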

[7] = Toxicity in ip dosed Kunming mouse measured for 14 days; assay type: organism-based; conditions: in vivo, time 14 day
Method in brief: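 Healthy Kunming mice of both sexes, 20 ± 2 g, randomised into 5 groups of 10 matched for weight and size. Compound given once intraperitoneally at 400, 300, 250 or 150 mg/kg in formulation solvent (0.5% DMSO, 5% castor oil, 5% ethanol, 89.5% saline), 0.1 mL per 10 g; vehicle controls received solvent. Deaths recorded daily for 14 days; LD50 by Bliss method.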

[8] = MRT (0 to infinity) in Sprague-Dawley rat at 5 mg/kg, iv measured up to 72 hrs by LC-MS/MS analysis; assay type: ADME, organism-based; conditions: in vivo
Method in brief: (§1)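 Male SD rats (180-200 g), fasted 12 h with free water, n = 3 per group. Single tail-vein dose of 5 mg/kg in 0.5% DMSO/5% castor oil/5% ethanol/89.5% saline. Retro-orbital blood drawn 0.083-72 h with heparin. Plasma protein-precipitated with methanol containing paclitaxel internal standard, then analysed by LC-MS/MS. Parameters from non-compartmental analysis, mean ± SD. For the DTX group, parameters were calculated after converting dose to the molar equivalent of the prodrug.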

[9] = Half life in Sprague-Dawley rat at 5 mg/kg, iv measured up to 72 hrs by LC-MS/MS analysis; assay type: ADME, organism-based; conditions: in vivo; method in brief: as §1
[10] = AUC (0 to infinity) in Sprague-Dawley rat assessed as docetaxel level at 5 mg/kg, iv measured up to 72 hrs by LC-MS/MS analysis; assay type: ADME, organism-based; set-up: route intravenous, dose 5 mg/kg, time <=72; conditions: in vivo; method in brief: as §1
[11] = Drug uptake in BALB/c nude mouse xenografted with human HCT-116 cells assessed as drug level in liver at 5 mg/kg, iv measured up to 24 hrs by LC-MS/MS analysis; assay type: ADME, organism-based; conditions: in vivo
Method in brief: (§2)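 Male BALB/c nude mice bearing s.c. HCT116 tumours (200-300 mm3), 20 per group. Single tail-vein dose of 5 mg/kg. Five mice per group killed at 0.5, 4, 8 and 24 h and heart-perfused with PBS. Tissues homogenized in saline (4 µL/mg) and precipitated with methanol containing paclitaxel internal standard. Prodrug, released DTX and free DTX measured by LC-MS/MS.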

[12] = Drug uptake in BALB/c nude mouse xenografted with human HCT-116 cells assessed as drug level in spleen at 5 mg/kg, iv measured up to 24 hrs by LC-MS/MS analysis; assay type: ADME, organism-based; conditions: in vivo; method in brief: as §2
[13] = Drug uptake in BALB/c nude mouse xenografted with human HCT-116 cells assessed as drug level in tumour at 5 mg/kg, iv measured up to 24 hrs by LC-MS/MS analysis; assay type: ADME, organism-based, Neoplasm; conditions: in vivo; method in brief: as §2

In the case of CC[C@H](C)[C@H](NC(=O)CNC(=O)[C@H](CCC(N)=O)NC(=O)[C@@H]1CCCN1C(=O)CNC(C)=O)C(=O)N[C@@H](C)C(=O)N[C@@H](CCSC)C(=O)N[C@@H](CCC(N)=O)C(=O)N[C@@H](CC(C)C)C(=O)Nc1ccc(COC(=O)O[C@@H](C(=O)O[C@H]2C[C@@]3(O)[C@@H](OC(=O)c4ccccc4)[C@@H]4[C@]5(OC(C)=O)CO[C@@H]5C[C@H](O)[C@@]4(C)C(=O)[C@H](O)C(=C2C)C3(C)C)[C@@H](NC(=O)OC(C)(C)C)c2ccccc2)cc1 (Ac-GPQGIAMQL-X1), the Activity [1] is reported as 8.5%, the IC50 (HCT-116 [2]) is reported as 9.1 nM and the half-life at 50 ug/ml [3] is reported as > 72 h. The TGI (HCT-116 [4]) was “Dose-dependent effect”, the Activity [5] was 4.9% and the Activity [6] was “Non-Toxic”. For the same molecule, the LD50 at 336 h [7] was 245 mg/kg, the MRT inf [8] was 11.6 h and the half-life [9] was 12.8 h. The AUC [10] was 299 ng·h/mL, the Drug uptake [11] was “Active” and the Drug uptake [12] was “Active”. The Drug uptake [13] was “Active”.
